Values after ≈ are worked out from the molar mass of the structure shown.
What was measured:
[1] = Antiangiogenic activity against chorioallantoic membrane (CAM) assay at 10 ug/egg; type: functional, tissue-based
[2] = tested on: HUVEC; assay: Antiangiogenic activity to suppress the growth factor induced tube formation byHUVEC on Matrigel was assessed at the concentration of 10 ug/mL; type: functional; conditions: Homo sapiens
[3] = tested on: HUVEC; assay: Antiangiogenic activity against HUVEC cells in HUVEC(Human Umbilical Vein Endothelial Cells) proliferation assay usingMTT colorimetric method; type: functional, cell-based
Summary of the method: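 HUVEC growth measured by MTT colorimetric read-out. IC50 taken from a nonlinear regression fit with r2 > 0.9.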

SMILES | inhibition [1] [%] | inhibition at 10 µg/mL [2] [%] | IC50 [3] [µg/mL]
C[C@@H]1CC[C@H]2[C@@H](C)/C(=C\Br)O[C@@H]3O[C@]4(C)CC[C@@H]1[C@]32OO4 | 80 | 25 | 4.8 (≈ 13.4 µM)
CCC/C(Br)=C1/O[C@@H]2OC3(C)CC[C@H]4[C@H](C)CC[C@@H]([C@H]1C)[C@@]24OO3 (single isomer, unassigned) | 8 | 10 | 1.9 (≈ 4.73 µM)
C[C@@H]1CC[C@H]2[C@@H](C)/C(=C\c3ccccc3)O[C@@H]3OC4(C)CC[C@@H]1[C@]32OO4 (single isomer, unassigned) | 10 | 10 | 1.9 (≈ 5.33 µM)
CC(C)=C1O[C@@H]2OC3(C)CC[C@H]4[C@H](C)CC[C@@H]([C@H]1C)[C@@]24OO3 (single isomer, unassigned) | 29 | 13 | 2.3 (≈ 7.46 µM)
C[C@@H]1CC[C@H]2[C@@H](C)C(=Cc3ccccc3)O[C@@H]3OC4(C)CC[C@@H]1[C@]32OO4 (single isomer, unassigned) | 5 | 10 | 2.3 (≈ 6.45 µM)
C/C(Br)=C1/O[C@@H]2OC3(C)CC[C@H]4[C@H](C)CC[C@@H]([C@H]1C)[C@@]24OO3 (single isomer, unassigned) | 43 | 32 | 25.4 (≈ 68 µM)
C/C(Br)=C1\O[C@@H]2OC3(C)CC[C@H]4[C@H](C)CC[C@@H]([C@H]1C)[C@@]24OO3 (single isomer, unassigned) | 50 | 65 | 4.5 (≈ 12.1 µM)
CCC/C(Br)=C1\O[C@@H]2OC3(C)CC[C@H]4[C@H](C)CC[C@@H]([C@H]1C)[C@@]24OO3 (single isomer, unassigned) | 57 | 39 | 1.5 (≈ 3.74 µM)

— ChEMBL document CHEMBL1146795, “Synthesis and antiangiogenic activity of exo-olefinated deoxoartemisinin derivatives” (Bioorg Med Chem Lett, 2004)
